Assay results published in publication PMC5891194 (Cancer Science, 2018).

What was measured:
[1] = test system: CD31‐positive microvessels in SW620 tumor xenografts; experiment: CD31 immunohistochemistry, microvessel density in SW620 xenograft tumors; type: in vivo, nude mice
In short: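 Nude mice (female Balb/cA-nude) bearing subcutaneous SW620 xenografts were dosed orally once daily for 14 days. Tumors were formalin-fixed and paraffin-embedded, and sections were stained for the endothelial marker CD31 with a rabbit anti-mouse antibody and an S-P immunodetection kit. Vessel density was derived from CD31 staining.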

VEGFR3 = VEGFR3 (Homo sapiens, UniProt P35916); experiment: Tyrosine kinase ELISA, VEGFR3; type: biochemical
HER2 [2] = biological target: T1, HER2 (Homo sapiens, UniProt P04626); experiment: Tyrosine kinase ELISA, HER2; type: biochemical
c‐Src = c‐Src (Homo sapiens, UniProt P12931); experiment: biochemical; type: biochemical
HUVEC [3] = experiment: cells; type: cell-based; settings: Homo sapiens, 72 h, read-out: IC50 VEGF‐stimulated HUVEC proliferation
HUVEC [4] = experiment: cells; type: cell-based; settings: Homo sapiens, 8 h, read-out: IC50 HUVEC migration in response to VEGF
EGFR = EGFR (Homo sapiens, UniProt P00533); experiment: biochemical; type: biochemical
VEGFR2 [5] = biological target: T2, VEGFR2 (Homo sapiens, UniProt P35968); experiment: Tyrosine kinase ELISA, VEGFR2; type: biochemical
HUVEC [6] = experiment: FBS‐stimulated HUVEC proliferation; type: cell-based; settings: Homo sapiens, 72 h, read-out: IC50 FBS‐stimulated HUVEC proliferation
In short: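 HUVEC were isolated from umbilical cord veins and maintained in M199 with 20% FBS plus endothelial cell growth supplement. Cells were exposed to serial drug dilutions with 20% FBS for 72 h. Viability was measured by sulforhodamine B, and IC50 was obtained by curve fitting. Values are mean ± SD of 3 independent experiments.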

panel of tumor cells = experiment: FBS‐stimulated tumor cell proliferation; type: cell-based, human
In short: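 Tumor lines were grown in 10% FBS and treated with serial drug dilutions for 72 h, with sulforhodamine B readout. IC50 was obtained by curve fitting (mean ± SD, 3 independent experiments).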

c‐Kit [7] = biological target: T3, c‐Kit (Homo sapiens, UniProt P10721); experiment: SCF‐1‐stimulated c‐Kit phosphorylation in Mo7e cells; type: cell-based; settings: SCF‐1 2.5 ng/mL
c‐Kit [8] = biological target: T3, c‐Kit; experiment: Tyrosine kinase ELISA, c‐Kit; type: biochemical
PDGFRβ = PDGFRβ (Homo sapiens, UniProt P09619); experiment: PDGF‐BB‐stimulated PDGFRβ phosphorylation in U‐87MG cells; type: cell-based; settings: PDGF‐BB 10 ng/mL
[9] = once‐daily dose of 12 mg; cited from earlier work
HER2 [10] = biological target: T1, HER2; experiment: Constitutive HER2 signaling in BT‐474 cells; type: cell-based; settings: even at 1000 nmol/L
c‐Met = c‐Met (Homo sapiens, UniProt P08581); experiment: Tyrosine kinase ELISA, c‐Met; type: biochemical
VEGFR1 = VEGFR1 (Homo sapiens, UniProt P17948); experiment: Tyrosine kinase ELISA, VEGFR1; type: biochemical
VEGFR2 [11] = biological target: T2, VEGFR2; experiment: VEGF‐stimulated VEGFR2 phosphorylation in HUVEC; type: cell-based
rat aortic rings = experiment: Rat aortic ring assay; type: cell-based; settings: 100 nmol/L, VEGF 50 ng/mL, 7 days
In short: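 Thoracic aortas from 6-week-old male Sprague-Dawley rats were cut into 1-mm rings, embedded in Matrigel and held 1 h at 37°C. M199 containing VEGF-A (50 ng/mL) plus drug was added. After 7 days, sprouting microvessels were counted in 5 random fields.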

SW620 tumor xenografts = experiment: SW620 tumor xenograft in nude mice; type: in vivo
In short: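 Female Balb/cA-nude mice, 5–6 weeks old, received cells subcutaneously in the left axilla and were randomized at 100–200 mm3 tumor volume. Dosing was oral, daily for 18 d (vehicle n = 12, treated n = 6). Tumor volume, calculated as (length × width²)/2, and bodyweight were measured twice weekly. TGI was calculated from treatment start against vehicle. Data are mean ± SEM; Student's t test.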

HUVEC [12] = experiment: HUVEC tube‐formation assay on Matrigel; type: cell-based, human; settings: 100 nmol/L, 20% FBS, 6 h
In short: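 Matrigel was set at 37°C for 30 min. HUVEC (1 × 10^5/mL) in M199 with 20% FBS and drug were then plated onto it. After 6 h, capillary tube formation was imaged at high magnification.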

T1 sequence (P04626 23-1255): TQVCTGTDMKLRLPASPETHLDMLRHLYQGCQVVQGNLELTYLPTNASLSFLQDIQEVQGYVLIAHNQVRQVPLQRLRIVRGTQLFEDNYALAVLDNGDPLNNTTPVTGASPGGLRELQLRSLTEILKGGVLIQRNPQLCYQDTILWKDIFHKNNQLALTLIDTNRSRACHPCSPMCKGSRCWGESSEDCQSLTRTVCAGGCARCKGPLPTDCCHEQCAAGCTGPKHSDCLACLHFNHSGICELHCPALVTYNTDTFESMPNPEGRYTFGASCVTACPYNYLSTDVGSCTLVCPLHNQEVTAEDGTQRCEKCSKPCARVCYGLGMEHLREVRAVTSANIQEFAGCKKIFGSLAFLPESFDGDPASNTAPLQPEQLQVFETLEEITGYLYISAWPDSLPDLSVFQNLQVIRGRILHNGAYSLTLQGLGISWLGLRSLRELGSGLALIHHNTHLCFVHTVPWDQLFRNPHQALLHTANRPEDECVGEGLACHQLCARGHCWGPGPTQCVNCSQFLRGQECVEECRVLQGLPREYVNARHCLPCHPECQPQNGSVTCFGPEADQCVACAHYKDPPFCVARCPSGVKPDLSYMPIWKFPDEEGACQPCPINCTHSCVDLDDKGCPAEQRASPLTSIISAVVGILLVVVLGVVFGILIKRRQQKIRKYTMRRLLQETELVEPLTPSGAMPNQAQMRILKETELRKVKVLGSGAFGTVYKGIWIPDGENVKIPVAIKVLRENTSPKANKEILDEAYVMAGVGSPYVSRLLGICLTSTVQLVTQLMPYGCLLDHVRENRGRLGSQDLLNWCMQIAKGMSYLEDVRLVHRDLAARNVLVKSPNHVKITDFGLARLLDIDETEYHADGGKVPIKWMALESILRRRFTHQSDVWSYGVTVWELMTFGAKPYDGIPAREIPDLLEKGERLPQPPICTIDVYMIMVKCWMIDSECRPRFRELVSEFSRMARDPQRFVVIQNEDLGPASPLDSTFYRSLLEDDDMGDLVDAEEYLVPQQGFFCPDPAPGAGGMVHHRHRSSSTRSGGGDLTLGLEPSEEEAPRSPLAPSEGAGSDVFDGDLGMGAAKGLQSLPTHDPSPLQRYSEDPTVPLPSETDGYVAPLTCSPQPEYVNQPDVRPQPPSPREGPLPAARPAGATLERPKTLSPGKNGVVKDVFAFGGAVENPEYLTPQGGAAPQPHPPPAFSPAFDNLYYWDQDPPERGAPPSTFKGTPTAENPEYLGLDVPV
T2 sequence (P35968 20-1356): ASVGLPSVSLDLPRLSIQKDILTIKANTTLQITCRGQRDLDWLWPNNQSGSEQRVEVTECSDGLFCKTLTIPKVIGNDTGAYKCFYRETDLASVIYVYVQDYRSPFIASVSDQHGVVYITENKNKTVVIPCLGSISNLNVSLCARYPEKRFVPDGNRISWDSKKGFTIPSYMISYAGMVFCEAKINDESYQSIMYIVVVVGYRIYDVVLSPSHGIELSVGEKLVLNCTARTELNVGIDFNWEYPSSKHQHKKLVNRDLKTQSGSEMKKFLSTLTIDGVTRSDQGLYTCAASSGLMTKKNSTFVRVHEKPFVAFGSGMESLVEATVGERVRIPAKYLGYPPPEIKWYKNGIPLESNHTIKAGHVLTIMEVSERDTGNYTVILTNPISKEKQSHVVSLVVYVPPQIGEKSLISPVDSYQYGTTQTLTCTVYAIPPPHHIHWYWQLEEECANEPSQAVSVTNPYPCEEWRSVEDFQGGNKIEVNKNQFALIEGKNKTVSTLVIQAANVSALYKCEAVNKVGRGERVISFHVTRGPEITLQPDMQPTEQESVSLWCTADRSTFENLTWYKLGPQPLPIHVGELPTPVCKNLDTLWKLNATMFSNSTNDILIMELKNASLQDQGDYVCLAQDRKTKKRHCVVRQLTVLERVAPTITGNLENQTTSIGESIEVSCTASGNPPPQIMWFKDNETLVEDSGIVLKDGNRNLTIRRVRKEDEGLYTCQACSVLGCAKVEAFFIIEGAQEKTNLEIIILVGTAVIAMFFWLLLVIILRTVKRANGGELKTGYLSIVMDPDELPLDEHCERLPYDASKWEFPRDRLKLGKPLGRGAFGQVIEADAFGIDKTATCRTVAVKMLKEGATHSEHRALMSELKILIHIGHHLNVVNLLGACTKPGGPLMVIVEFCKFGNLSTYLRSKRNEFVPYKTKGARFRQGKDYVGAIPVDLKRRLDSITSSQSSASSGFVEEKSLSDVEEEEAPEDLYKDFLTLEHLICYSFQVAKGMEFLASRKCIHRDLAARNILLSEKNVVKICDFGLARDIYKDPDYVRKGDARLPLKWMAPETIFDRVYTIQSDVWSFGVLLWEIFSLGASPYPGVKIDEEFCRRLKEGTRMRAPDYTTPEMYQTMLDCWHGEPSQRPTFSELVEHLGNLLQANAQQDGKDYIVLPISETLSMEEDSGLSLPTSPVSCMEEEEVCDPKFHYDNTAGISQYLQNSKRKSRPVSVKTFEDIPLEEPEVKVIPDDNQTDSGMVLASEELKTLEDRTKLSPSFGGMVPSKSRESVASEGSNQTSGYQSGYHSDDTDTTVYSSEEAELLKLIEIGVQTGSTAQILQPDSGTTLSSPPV
Sequence of c‐Src (P12931 whole entry): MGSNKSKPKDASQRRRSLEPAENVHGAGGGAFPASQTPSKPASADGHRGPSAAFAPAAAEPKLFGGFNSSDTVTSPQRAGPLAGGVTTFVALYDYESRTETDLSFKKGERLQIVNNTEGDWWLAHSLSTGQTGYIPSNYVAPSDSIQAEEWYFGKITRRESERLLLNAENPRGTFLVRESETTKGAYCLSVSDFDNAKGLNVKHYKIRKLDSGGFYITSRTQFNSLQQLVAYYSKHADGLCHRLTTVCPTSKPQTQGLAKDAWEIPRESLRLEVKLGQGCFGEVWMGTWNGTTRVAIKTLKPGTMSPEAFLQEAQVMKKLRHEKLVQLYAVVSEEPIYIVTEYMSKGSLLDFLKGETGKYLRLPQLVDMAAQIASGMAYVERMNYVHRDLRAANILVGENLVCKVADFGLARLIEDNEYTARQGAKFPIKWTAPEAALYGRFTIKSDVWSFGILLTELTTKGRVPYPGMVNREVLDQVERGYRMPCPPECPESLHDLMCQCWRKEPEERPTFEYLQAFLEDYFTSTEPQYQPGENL
Sequence of c‐Met (P08581 25-1390): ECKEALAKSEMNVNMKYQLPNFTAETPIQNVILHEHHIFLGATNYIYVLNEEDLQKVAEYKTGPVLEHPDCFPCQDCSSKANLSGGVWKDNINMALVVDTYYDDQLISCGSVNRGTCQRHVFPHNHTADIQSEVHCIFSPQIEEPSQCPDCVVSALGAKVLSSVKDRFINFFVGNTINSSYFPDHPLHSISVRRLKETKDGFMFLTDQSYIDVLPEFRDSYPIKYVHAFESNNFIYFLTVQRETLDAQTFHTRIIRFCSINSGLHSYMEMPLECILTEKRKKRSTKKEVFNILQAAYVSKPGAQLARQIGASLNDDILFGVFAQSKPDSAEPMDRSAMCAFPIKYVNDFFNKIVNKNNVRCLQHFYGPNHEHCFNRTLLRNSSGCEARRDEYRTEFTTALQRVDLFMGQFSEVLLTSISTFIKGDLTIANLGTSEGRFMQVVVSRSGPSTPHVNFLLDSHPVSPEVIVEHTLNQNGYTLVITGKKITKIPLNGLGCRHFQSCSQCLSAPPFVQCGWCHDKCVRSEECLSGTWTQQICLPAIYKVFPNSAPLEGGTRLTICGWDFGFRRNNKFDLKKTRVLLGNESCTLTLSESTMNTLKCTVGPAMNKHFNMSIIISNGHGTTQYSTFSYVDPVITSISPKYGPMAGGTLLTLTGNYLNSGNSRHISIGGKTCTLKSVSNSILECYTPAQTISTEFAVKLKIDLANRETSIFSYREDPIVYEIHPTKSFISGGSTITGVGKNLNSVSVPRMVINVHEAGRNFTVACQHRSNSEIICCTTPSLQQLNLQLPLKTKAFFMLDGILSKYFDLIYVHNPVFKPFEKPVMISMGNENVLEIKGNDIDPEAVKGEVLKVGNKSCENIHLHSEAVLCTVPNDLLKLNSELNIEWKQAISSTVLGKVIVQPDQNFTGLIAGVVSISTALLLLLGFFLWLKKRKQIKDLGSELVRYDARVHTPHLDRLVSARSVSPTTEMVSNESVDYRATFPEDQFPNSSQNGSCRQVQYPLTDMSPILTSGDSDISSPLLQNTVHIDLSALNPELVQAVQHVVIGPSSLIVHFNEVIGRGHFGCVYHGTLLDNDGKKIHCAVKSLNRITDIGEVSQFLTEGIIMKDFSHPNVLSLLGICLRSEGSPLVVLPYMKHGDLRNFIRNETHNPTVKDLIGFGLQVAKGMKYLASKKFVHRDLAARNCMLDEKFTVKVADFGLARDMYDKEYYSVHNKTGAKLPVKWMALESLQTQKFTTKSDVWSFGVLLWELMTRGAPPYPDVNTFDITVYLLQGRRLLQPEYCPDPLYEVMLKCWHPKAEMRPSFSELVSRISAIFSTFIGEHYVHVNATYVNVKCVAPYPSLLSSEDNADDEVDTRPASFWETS

SMILES: COc1cc2c(Oc3ccc4[nH]c(C)cc4c3F)ccnc2cc1OCC1(N)CC1.Cl.Cl [Anlotinib, 1‐[[[4‐(4‐fluoro‐2‐methyl‐1H‐indol‐5‐yloxy)‐6‐methoxyquinolin‐7‐Yl]oxy]methyl]cyclopropanamine dihydrochloride]
- inhibition rate of CD31‐positive microvessels (microvessel density) ([1]; 0.75 mg/kg oral daily): 48.9%
- inhibition rate of CD31‐positive microvessels (microvessel density) ([1]; 3 mg/kg oral daily): 91.2%
- inhibition rate of CD31‐positive microvessels (microvessel density) ([1]; […] oral daily): 76.3%
- IC50 (VEGFR3): 0.7 ± 0.1 nM
- IC50 (HER2 [2]): > 2000 nM
- effect on HER2 kinase activity (HER2 [2]; at 2000 nmol/L): little effect
- IC50 (c‐Src): > 2000 nM
- effect on c‐Src kinase activity (c‐Src; at 2000 nmol/L): little effect
- IC50 (HUVEC [3]): 0.2 nM
- IC50 (HUVEC [4]): 0.1 nM
- IC50 (EGFR): > 2000 nM
- effect on EGFR kinase activity (EGFR; at 2000 nmol/L): little effect
- potency relative to sunitinib for inhibition of VEGF2/3 (VEGFR2 [5]): 20 fold
- IC50 (VEGFR2 [5]; IC50 VEGFR2 kinase, ELISA, recombinant tyrosine kinase, mean ± SD (n = 3)): < 1 nM
- IC50 (HUVEC [6]): 2000 nM
- IC50 (panel of tumor cells; Homo sapiens, 72 h, read-out: IC50 FBS‐stimulated tumor cell proliferation): 3000 to 12500 nM
- tumor cell IC50 relative to IC50 for VEGF‐stimulated HUVEC proliferation (panel of tumor cells; greater than HUVEC value): more than 10 000 fold
- SCF‐1‐stimulated phosphorylation of c‐Kit, AKT and ERK (c‐Kit [7]): inhibited
- IC50 (c‐Kit [8]): 14.8 ± 2.5 nM
- PDGF‐BB‐stimulated phosphorylation of PDGFRβ, AKT and ERK (PDGFRβ): inhibited
- circulation time in clinical trials [9]: long circulation time
- toxicity in clinical trials [9]: manageable toxicity
- constitutive HER2 signaling (HER2 [10]): nor the constitutive HER2 signaling in BT‐474 cells was affected
- IC50 (c‐Met): > 2000 nM
- effect on c‐Met kinase activity (c‐Met; at 2000 nmol/L): little effect
- IC50 (VEGFR1): 26.9 ± 7.7 nM
- VEGF‐stimulated ERK1/2 phosphorylation (VEGFR2 [11]): inhibited
- effect on VEGF‐stimulated VEGFR2 phosphorylation (VEGFR2 [11]; 0.1 nmol/L): clear inhibitory effect
- IC50, VEGF‐stimulated intracellular phosphorylation of VEGFR2 (VEGFR2 [11]; […] treatment, VEGF 20 ng/mL 10 min): subnanomolar
- budding of the aortic ring (rat aortic rings): near complete inhibition
- %TGI (SW620 tumor xenografts; SW620 (colon), 3 mg/kg p.o. daily, 18 d, 3 mg/kg): 83%
- effect on bodyweight in mice (SW620 tumor xenografts; SW620 xenograft, all groups, during the course of the experiment): little effect on bodyweight
- HUVEC tube formation (HUVEC [12]): few enclosed tubes were detected

SMILES: CCN(CC)CCNC(=O)c1c(C)[nH]c(/C=C2\C(=O)Nc3ccc(F)cc32)c1C [Sunitinib, reference compound]
- inhibition rate of CD31‐positive microvessels (microvessel density) ([1]; 50 mg/kg oral daily): 63.6%
- IC50 (HUVEC [3]): 18.5 nM

SMILES: CNC(=O)c1cc(Oc2ccc(NC(=O)Nc3ccc(Cl)c(C(F)(F)F)c3)cc2)ccn1 [Sorafenib]
- IC50 (HUVEC [3]): 195 nM
